# Key:
# Type in all cases: functional
# HL-60(TB) = experiment: Cytotoxicity against human HL-60(TB) cells assessed as growth inhibition at 10 uM after 48 hrs by sulphorhodamine B assay; conditions: HL-60, 48 h, read-out: GI
# Method in brief: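 NCI-60 one-dose primary screen run to the Drug Evaluation Branch protocol. Cells are exposed to a single 10 µM concentration for 48 h continuously, and growth is read by SRB protein assay. Data are reported as percent growth of treated cells, expressed as % growth inhibition.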
# RXF 393 = experiment: Cytotoxicity against human RXF393 cells assessed as growth inhibition at 10 uM after 48 hrs by sulphorhodamine B assay; conditions: RXF 393, 48 h, read-out: GI
# Method in brief: (§1)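 NCI-60 one-dose screen per the NCI Drug Evaluation Branch protocol. Cells given a single 10 µM concentration with 48 h continuous exposure. Growth estimated by sulphorhodamine B protein assay. Result expressed as percentage growth inhibition relative to untreated growth.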
# SK-MEL-2 = experiment: Cytotoxicity against human SK-MEL-2 cells assessed as growth inhibition at 10 uM after 48 hrs by sulphorhodamine B assay; conditions: SK-MEL-2, 48 h, read-out: GI; method in brief: as §1
# MDA-MB-435 = experiment: Cytotoxicity against human MDA-MB-435 cells assessed as growth inhibition at 10 uM after 48 hrs by sulphorhodamine B assay; conditions: MDA-MB-435, 48 h, read-out: GI; method in brief: as §1
# Hs-578T = experiment: Cytotoxicity against human Hs578T cells assessed as growth inhibition at 10 uM after 48 hrs by sulphorhodamine B assay; conditions: read-out: GI; method in brief: as §1
# NCI-H23 = experiment: Cytotoxicity against human NCI-H23 cells assessed as growth inhibition at 10 uM after 48 hrs by sulphorhodamine B assay; conditions: NCI-H23, 48 h, read-out: GI; method in brief: as §1
# MOLT-4 = experiment: Cytotoxicity against human MOLT4 cells assessed as growth inhibition at 10 uM after 48 hrs by sulphorhodamine B assay; conditions: MOLT-4, 48 h, read-out: GI; method in brief: as §1
# HOP-92 = experiment: Cytotoxicity against human HOP92 cells assessed as growth inhibition at 10 uM after 48 hrs by sulphorhodamine B assay; conditions: HOP-92, 48 h, read-out: GI; method in brief: as §1
# SNB-19 = experiment: Cytotoxicity against human SNB19 cells assessed as growth inhibition at 10 uM after 48 hrs by sulphorhodamine B assay; conditions: SNB-19, 48 h, read-out: GI; method in brief: as §1
# SR = experiment: Cytotoxicity against human SR cells assessed as growth inhibition at 10 uM after 48 hrs by sulphorhodamine B assay; conditions: read-out: GI; method in brief: as §1
# HCT-116 = experiment: Cytotoxicity against human HCT116 cells assessed as growth inhibition at 10 uM after 48 hrs by sulphorhodamine B assay; conditions: HCT-116, 48 h, read-out: GI; method in brief: as §1
# HT-29 = experiment: Cytotoxicity against human HT-29 cells assessed as growth inhibition at 10 uM after 48 hrs by sulphorhodamine B assay; conditions: HT-29, 48 h, read-out: GI; method in brief: as §1
# MDA-MB-468 = experiment: Cytotoxicity against human MDA-MB-468 cells assessed as growth inhibition at 10 uM after 48 hrs by sulphorhodamine B assay; conditions: MDA-MB-468, 48 h, read-out: GI; method in brief: as §1
# LOX IMVI = experiment: Cytotoxicity against human LOXIMVI cells assessed as growth inhibition at 10 uM after 48 hrs by sulphorhodamine B assay; conditions: read-out: GI; method in brief: as §1
# RPMI-8226 = experiment: Cytotoxicity against human RPMI8226 cells assessed as growth inhibition at 10 uM after 48 hrs by sulphorhodamine B assay; conditions: RPMI-8226, 48 h, read-out: GI; method in brief: as §1
# U-251 = experiment: Cytotoxicity against human U251 cells assessed as growth inhibition at 10 uM after 48 hrs by sulphorhodamine B assay; conditions: U-251, 48 h, read-out: GI; method in brief: as §1
# CCRF-CEM = experiment: Cytotoxicity against human CCRF-CEM cells assessed as growth inhibition at 10 uM after 48 hrs by sulphorhodamine B assay; conditions: read-out: GI; method in brief: as §1
# SF-295 = experiment: Cytotoxicity against human SF295 cells assessed as growth inhibition at 10 uM after 48 hrs by sulphorhodamine B assay; conditions: SF-295, 48 h, read-out: GI; method in brief: as §1
# SK-MEL-5 = experiment: Cytotoxicity against human SK-MEL-5 cells assessed as growth inhibition at 10 uM after 48 hrs by sulphorhodamine B assay; conditions: SK-MEL-5, 48 h, read-out: GI; method in brief: as §1
# UO-31 = experiment: Cytotoxicity against human UO31 cells assessed as growth inhibition at 10 uM after 48 hrs by sulphorhodamine B assay; conditions: UO-31, 48 h, read-out: GI; method in brief: as §1
# SNB-75 = experiment: Cytotoxicity against human SNB75 cells assessed as growth inhibition at 10 uM after 48 hrs by sulphorhodamine B assay; conditions: SNB-75, 48 h, read-out: GI; method in brief: as §1
# [1] = Cytotoxicity against human EKVX cells assessed as growth inhibition at 10 uM after 48 hrs by sulphorhodamine B assay; conditions: read-out: GI; method in brief: as §1
# A498 = experiment: Cytotoxicity against human A498 cells assessed as growth inhibition at 10 uM after 48 hrs by sulphorhodamine B assay; conditions: A498, 48 h, read-out: GI; method in brief: as §1
# OVCAR-5 = experiment: Cytotoxicity against human OVCAR5 cells assessed as growth inhibition at 10 uM after 48 hrs by sulphorhodamine B assay; conditions: OVCAR-5, 48 h, read-out: GI; method in brief: as §1
# HCT-15 = experiment: Cytotoxicity against human HCT15 cells assessed as growth inhibition at 10 uM after 48 hrs by sulphorhodamine B assay; conditions: HCT-15, 48 h, read-out: GI; method in brief: as §1
# M14 = experiment: Cytotoxicity against human M14 cells assessed as growth inhibition at 10 uM after 48 hrs by sulphorhodamine B assay; conditions: M14, 48 h, read-out: GI; method in brief: as §1
# OVCAR-4 = experiment: Cytotoxicity against human OVCAR4 cells assessed as growth inhibition at 10 uM after 48 hrs by sulphorhodamine B assay; conditions: OVCAR-4, 48 h, read-out: GI; method in brief: as §1
# CAKI-1 = experiment: Cytotoxicity against human Caki1 cells assessed as growth inhibition at 10 uM after 48 hrs by sulphorhodamine B assay; conditions: CAKI-1, 48 h, read-out: GI; method in brief: as §1
# MCF7 = experiment: Cytotoxicity against human MCF7 cells assessed as growth inhibition at 10 uM after 48 hrs by sulphorhodamine B assay; conditions: MCF7, 48 h, read-out: GI; method in brief: as §1
# UACC-62 = experiment: Cytotoxicity against human UACC62 cells assessed as growth inhibition at 10 uM after 48 hrs by sulphorhodamine B assay; conditions: UACC-62, 48 h, read-out: GI; method in brief: as §1
# NCI-H522 = experiment: Cytotoxicity against human NCI-H522 cells assessed as growth inhibition at 10 uM after 48 hrs by sulphorhodamine B assay; conditions: NCI-H522, 48 h, read-out: GI; method in brief: as §1
# DU-145 = experiment: Cytotoxicity against human DU145 cells assessed as growth inhibition at 10 uM after 48 hrs by sulphorhodamine B assay; conditions: DU-145, 48 h, read-out: GI; method in brief: as §1
# PC-3 = experiment: Cytotoxicity against human PC3 cells assessed as growth inhibition at 10 uM after 48 hrs by sulphorhodamine B assay; conditions: PC-3, 48 h, read-out: GI; method in brief: as §1
# IGROV-1 = experiment: Cytotoxicity against human IGROV1 cells assessed as growth inhibition at 10 uM after 48 hrs by sulphorhodamine B assay; conditions: IGROV-1, 48 h, read-out: GI; method in brief: as §1
# ACHN = experiment: Cytotoxicity against human ACHN cells assessed as growth inhibition at 10 uM after 48 hrs by sulphorhodamine B assay; conditions: read-out: GI; method in brief: as §1
# K562 = experiment: Cytotoxicity against human K562 cells assessed as growth inhibition at 10 uM after 48 hrs by sulphorhodamine B assay; conditions: K562, 48 h, read-out: GI; method in brief: as §1
# SF-268 = experiment: Cytotoxicity against human SF268 cells assessed as growth inhibition at 10 uM after 48 hrs by sulphorhodamine B assay; conditions: SF-268, 48 h, read-out: GI; method in brief: as §1
# A549 = experiment: Cytotoxicity against human A549 cells assessed as growth inhibition at 10 uM after 48 hrs by sulphorhodamine B assay; conditions: A549, 48 h, read-out: GI; method in brief: as §1
# NCI/ADR-RES = experiment: Cytotoxicity against human NCI/ADR-RES cells assessed as growth inhibition at 10 uM after 48 hrs by sulphorhodamine B assay; conditions: read-out: GI; method in brief: as §1
# SK-OV-3 = experiment: Cytotoxicity against human SKOV3 cells assessed as growth inhibition at 10 uM after 48 hrs by sulphorhodamine B assay; conditions: SK-OV-3, 48 h, read-out: GI; method in brief: as §1
# T47D = experiment: Cytotoxicity against human T47D cells assessed as growth inhibition at 10 uM after 48 hrs by sulphorhodamine B assay; conditions: read-out: GI; method in brief: as §1
smiles,measurement,setting,value
CC1CCCc2c1nc1ncnc(N)c1c2-c1ccc(Cl)cc1 (stereo unspecified),inhibition of growth at 10 µM,HL-60(TB),12.4%
same,inhibition of growth at 10 µM,RXF 393,11%
same,inhibition of growth at 10 µM,SK-MEL-2,< 10%
same,inhibition of growth at 10 µM,MDA-MB-435,< 10%
same,inhibition of growth at 10 µM,Hs-578T,14.7%
same,inhibition of growth at 10 µM,NCI-H23,< 10%
same,inhibition of growth at 10 µM,MOLT-4,< 10%
same,inhibition of growth at 10 µM,HOP-92,25.3%
same,inhibition of growth at 10 µM,SNB-19,21.3%
same,inhibition of growth at 10 µM,SR,< 10%
same,inhibition of growth at 10 µM,HCT-116,14%
same,inhibition of growth at 10 µM,HT-29,13.3%
same,inhibition of growth at 10 µM,MDA-MB-468,20%
same,inhibition of growth at 10 µM,LOX IMVI,< 10%
same,inhibition of growth at 10 µM,RPMI-8226,21.3%
same,inhibition of growth at 10 µM,U-251,14.5%
same,inhibition of growth at 10 µM,CCRF-CEM,22.2%
same,inhibition of growth at 10 µM,SF-295,< 10%
same,inhibition of growth at 10 µM,SK-MEL-5,10.2%
same,inhibition of growth at 10 µM,UO-31,10.1%
same,inhibition of growth at 10 µM,SNB-75,21.5%
same,inhibition of growth at 10 µM,[1],< 10%
same,inhibition of growth at 10 µM,A498,27.7%
same,inhibition of growth at 10 µM,OVCAR-5,< 10%
same,inhibition of growth at 10 µM,HCT-15,10%
same,inhibition of growth at 10 µM,M14,< 10%
same,inhibition of growth at 10 µM,OVCAR-4,17.8%
same,inhibition of growth at 10 µM,CAKI-1,< 10%
same,inhibition of growth at 10 µM,MCF7,< 10%
same,inhibition of growth at 10 µM,UACC-62,13.8%
same,inhibition of growth at 10 µM,NCI-H522,11%
same,inhibition of growth at 10 µM,DU-145,< 10%
same,inhibition of growth at 10 µM,PC-3,24.2%
same,inhibition of growth at 10 µM,IGROV-1,< 10%
same,inhibition of growth at 10 µM,ACHN,< 10%
same,inhibition of growth at 10 µM,K562,25%
same,inhibition of growth at 10 µM,SF-268,12.3%
same,inhibition of growth at 10 µM,A549,< 10%
same,inhibition of growth at 10 µM,NCI/ADR-RES,< 10%
same,inhibition of growth at 10 µM,SK-OV-3,12%
same,inhibition of growth at 10 µM,T47D,40%
